Here are results for 12 compounds from ChEMBL document CHEMBL1147338, “Production of an anti-allergic triterpene bryonolic acid, by plant cell cultures” (J Nat Prod, 1993).

The subject of data set [1] is Mus musculus. As to the kind of experiment: Antiallergic activity in ip dosed ddY mouse assessed as inhibition of passive cutaneous anaphylaxis administered 15 mins before egg albumin challenge. It counts as functional. The conditions noted are these: read-out: ID50 (the source's name). The method in brief:
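Passive cutaneous anaphylaxis: anti-egg-albumin antiserum injected into both ears 48 h before iv egg albumin plus Evans Blue. Intraperitoneal dosing 15 min before antigen; dye leakage per ear measured spectrophotometrically after 30 min. ID50 (mg/kg) given as dose giving 50% inhibition.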

The subject of data set [2] is Mus musculus. Nature of the data set: Antiallergic activity in ddY mouse assessed as inhibition sheep erythrocytes-induced arthus reaction at 30 mg/kg, po administered 30 mins before induction of arthus reaction. The class given is functional. In short, it runs like this:
(§1)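 Male ddY mice (4-week-old, 16–18 g) sensitized by iv sheep erythrocytes 19 and 5 days before Arthus reaction, induced by sc sheep erythrocytes into right paw. Oral dosing 30 min before induction; edema scored as right minus left paw thickness, expressed as % inhibition of control.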

The test system of data set [3] is Mus musculus. Nature of the data set: Antiallergic activity in ddY mouse assessed as inhibition picryl chloride-induced contact dermatitis at 30 mg/kg, po administered 3 hrs after picryl chloride challenge measured after 24 hrs.
Data set [4] concerns the target T1, Aldo-keto reductase family 1 member D1 (Rattus norvegicus) (UniProt P31210).
T1 sequence (whole entry): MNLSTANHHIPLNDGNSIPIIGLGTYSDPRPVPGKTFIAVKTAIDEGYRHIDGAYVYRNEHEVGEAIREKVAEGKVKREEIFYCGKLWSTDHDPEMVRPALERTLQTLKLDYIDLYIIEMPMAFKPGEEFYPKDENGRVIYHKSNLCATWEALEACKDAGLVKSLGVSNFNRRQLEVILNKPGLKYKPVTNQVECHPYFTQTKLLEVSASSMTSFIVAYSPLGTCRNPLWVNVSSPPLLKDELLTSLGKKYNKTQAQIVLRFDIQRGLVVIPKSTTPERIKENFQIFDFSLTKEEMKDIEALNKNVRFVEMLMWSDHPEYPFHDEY
As to the kind of experiment: Inhibition of rat liver 3-ketosteroid 5-beta-reductase.

The test system of data set [5] is Mus musculus. Nature of the data set: Acute toxicity in ddY mouse at 4 g/kg, po. It counts as organism-based. The conditions noted are these: in vivo, 4000 mg/kg. In short, it runs like this:
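Mice dosed orally at 4 g/kg; lethality recorded as the read-out for acute toxicity.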

Data set [6] concerns Mus musculus. As to the kind of experiment: Antiallergic activity in po dosed ddY mouse assessed as inhibition of passive cutaneous anaphylaxis administered 30 mins before egg albumin challenge. It counts as functional. The conditions noted are these: read-out: ID50 (the source's name). In short, it runs like this:
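Passive cutaneous anaphylaxis in mice: ear sensitization with anti-egg-albumin antiserum 48 h before iv egg albumin with Evans Blue; oral dosing 30 min before antigen; ear dye leakage read spectrophotometrically 30 min after challenge.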

In data set [7] the test system is Mus musculus. As to the kind of experiment: Antiallergic activity in ddY mouse assessed as inhibition sheep erythrocytes-induced arthus reaction at 300 mg/kg, po administered 30 mins before induction of arthus reaction. The class given is functional. The method in brief: as §1
The test system of data set [8] is Mus musculus. Nature of the data set: Antiallergic activity in ddY mouse assessed as inhibition sheep erythrocytes-induced arthus reaction at 600 mg/kg, po administered 30 mins before induction of arthus reaction. The class given is functional. In short, it runs like this: as §1
In data set [9] the test system is Mus musculus. As to the kind of experiment: Antiallergic activity in ddY mouse assessed as inhibition picryl chloride-induced contact dermatitis at 75 mg/kg, po administered 3 hrs after picryl chloride challenge measured after 24 hrs.
The test system of data set [10] is Mus musculus. As to the kind of experiment: Antiallergic activity in ddY mouse assessed as inhibition picryl chloride-induced contact dermatitis at 150 mg/kg, po administered 3 hrs after picryl chloride challenge measured after 24 hrs.
Data set [11] deals with Mus musculus. Nature of the data set: Antiallergic activity in ddY mouse assessed as inhibition picryl chloride-induced contact dermatitis at 300 mg/kg, po administered 3 hrs after picryl chloride challenge measured after 24 hrs.

Calls of active or inactive are those of the source. No cut-off for these calls is given here.

Regarding `CC1(C)[C@@H](OC(=O)CCC(=O)[O-])CC[C@]2(C)C3=C(CC[C@@H]12)[C@@]1(C)CC[C@@]2(C)CC[C@@](C)(CO)C[C@H]2[C@]1(C)CC3.[K+]`, the ED50 in [1] was found to be 50.3 mg/kg. Still for that read-out and setting: as for `CC1(C)[C@@H](O)CC[C@]2(C)C3=C(CC[C@@H]12)[C@@]1(C)CC[C@@]2(C)CC[C@@](C)(CO)C[C@H]2[C@]1(C)CC3`, the figure is 315 mg/kg.

As to `COc1ccc(/C=C/C(=O)Nc2ccccc2C(=O)O)cc1OC` [TRANILAST], the ED50 in data set [1] was 152 mg/kg. As a reminder, the inhibition in vivo is the relative decrease from the control value, in per cent. Regarding `C[C@]12C=CC(=O)C=C1CC[C@@H]1[C@@H]2[C@@H](O)C[C@@]2(C)[C@H]1CC[C@]2(O)C(=O)COC(=O)CCC(=O)O` [PREDNISOLONE HEMISUCCINATE], the inhibition in vivo at 30 mg/kg in data set [2] worked out at 37.4%; in [3], 41%. Regarding `CC1(C)[C@@H](O)CC[C@]2(C)C3=C(CC[C@@H]12)[C@@]1(C)CC[C@@]2(C)CC[C@@](C)(C(=O)O)C[C@H]2[C@]1(C)CC3` [BRYONOLIC ACID], the outcome in data set [4] was inactive. In addition, the ED50 in data set [1] amounted to 376 mg/kg. As for `CC1(C)[C@@H](OC(=O)CCC(=O)[O-])CC[C@]2(C)C3=C(CC[C@@H]12)[C@@]1(C)CC[C@@]2(C)CC[C@@](C)(C(=O)[O-])C[C@H]2[C@]1(C)CC3.[K+].[K+]`, in data set [5], the Activity entry is reported as “Non-toxic”. For the same compound, the ED50 in [1] is 55.3 mg/kg; in [6], 63.7 mg/kg. Also, the inhibition in vivo at 300 mg/kg in [7] was 35.3%; in data set [11], 53%. Also, the inhibition in vivo at 600 mg/kg in [8] came to 62.4%. Moreover, the inhibition in vivo at 75 mg/kg in data set [9] was 34%. Moreover, the inhibition in vivo at 150 mg/kg in data set [10] came to 40.7%. On to `CC1(C)[C@@H](OC(=O)CCC(=O)[O-])CC[C@]2(C)C3=CC[C@@]4(C)[C@@H]5C[C@](C)(C(=O)[O-])CC[C@]5(C)CC[C@]4(C)C3=CC[C@@H]12.[K+].[K+]`, for which the ED50 in data set [1] worked out at 92.4 mg/kg. Turning to `CC1(C)[C@@H](OC(=O)c2ccccc2C(=O)[O-])CC[C@]2(C)C3=C(CC[C@@H]12)[C@@]1(C)CC[C@@]2(C)CC[C@@](C)(COC(=O)c4ccccc4C(=O)[O-])C[C@H]2[C@]1(C)CC3.[K+].[K+]`, the ED50 in [1] was found to be 41.4 mg/kg; in data set [6], 92.5 mg/kg. Consider `CC1(C)[C@@H](O)CC[C@]2(C)[C@H]3C(=O)C=C4[C@@H]5C[C@@](C)(C(=O)O)CC[C@]5(C)CC[C@@]4(C)[C@]3(C)CC[C@@H]12`, for which the result in data set [4] was Active. Regarding `CC1(C)[C@@H](O)CC[C@]2(C)C3=C(CC[C@@H]12)[C@@]1(C)CC[C@@]2(C)CC[C@@](C)(COC(=O)CCC(=O)[O-])C[C@H]2[C@]1(C)CC3.[K+]`, the ED50 in data set [1] was over 400 mg/kg.

In the case of `CC1(C)[C@@H](OC(=O)CCC(=O)[O-])CC[C@]2(C)C3=C(CC[C@@H]12)[C@@]1(C)CC[C@@]2(C)CC[C@@](C)(COC(=O)CCC(=O)[O-])C[C@H]2[C@]1(C)CC3.[K+].[K+]`, in data set [1], the ED50 turned out to be 52.4 mg/kg. Consider `CC1(C)[C@@H](OC(=O)c2ccccc2C(=O)[O-])CC[C@]2(C)C3=C(CC[C@@H]12)[C@@]1(C)CC[C@@]2(C)CC[C@@](C)(C(=O)[O-])C[C@H]2[C@]1(C)CC3.[K+].[K+]`, for which the figures for the ED50 in data set [1] and in data set [6] were 34.2 mg/kg and 172 mg/kg, respectively.
